This note sets out measurements from publication PMC2233693 (The Journal of General Physiology, 2000).

Structures are written as SMILES. Numbering of substitutions follows the chain as printed.

Format in all cases: biochemical
The target in test [1] is T1, wild-type bovine olfactory CNG channel (α3 subunit) (Bos taurus, UniProt Q03041).
T1 sequence (Q03041 1-663): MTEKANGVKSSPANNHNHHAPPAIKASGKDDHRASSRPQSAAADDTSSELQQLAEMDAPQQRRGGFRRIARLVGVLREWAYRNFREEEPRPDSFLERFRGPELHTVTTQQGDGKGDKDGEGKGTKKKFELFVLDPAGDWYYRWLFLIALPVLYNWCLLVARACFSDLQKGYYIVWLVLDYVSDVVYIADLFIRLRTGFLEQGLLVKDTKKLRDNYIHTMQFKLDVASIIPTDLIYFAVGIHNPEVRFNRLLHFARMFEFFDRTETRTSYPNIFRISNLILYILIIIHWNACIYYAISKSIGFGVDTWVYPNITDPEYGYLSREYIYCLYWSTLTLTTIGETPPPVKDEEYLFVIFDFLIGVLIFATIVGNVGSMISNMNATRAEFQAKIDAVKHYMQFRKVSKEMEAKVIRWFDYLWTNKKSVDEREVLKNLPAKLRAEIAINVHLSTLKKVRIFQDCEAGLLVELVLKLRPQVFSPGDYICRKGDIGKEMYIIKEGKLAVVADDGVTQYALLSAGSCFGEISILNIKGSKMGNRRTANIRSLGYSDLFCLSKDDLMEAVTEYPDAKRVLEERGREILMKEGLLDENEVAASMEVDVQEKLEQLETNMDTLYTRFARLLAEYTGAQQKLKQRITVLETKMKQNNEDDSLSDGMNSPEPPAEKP
Kind of test: Blockage of macroscopic current by internal Ca2+, inside-out patches. The following applies: read-out: K i for internal Ca2+ blockage, +80 mV, 1 mM cGMP, average.

The target in test [2] is T2, E340G mutant bovine olfactory CNG channel (Bos taurus, UniProt Q03041, E340G).
T2 sequence (Q03041 1-663 E340G): T1 sequence (Q03041 1-663) with E340G
Put plainly: External Ca2+ blockage of single-channel current, outside-out patches. To be noted: for n (single-channel Ca2+ blockage): Fig. 7 patch. The essentials:
(§1)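 Outside-out oocyte patches with cGMP in the pipette (wild-type 5 μM, E340G 1 mM) and increasing external Ca2+. Single-channel currents at +80 and −80 mV, filtered at 2 kHz, sampled at 10 kHz. Amplitudes from all-points histograms (30 s) fitted with summed Gaussians, normalised to divalent-free current, Hill-fitted for Ki and n. Two further patches per channel type.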

Test [3] addresses T1, wild-type bovine olfactory CNG channel (α3 subunit). Described as above. The following applies: for effect on single-channel current: 5 μM cGMP; for n (single-channel Ca2+ blockage): Fig. 7 patch. The essentials:
as §1

Test [4] has the same target. The following applies: cGMP.

Consider `[Ca+2]` [Ca^2+], for which the Ki in test [1] amounted to 1 ± 0.7 mM. The “effect on single-channel amplitude” value in test [2] (1 or even 10 mM external Ca2+, 1 mM cGMP) is on record as “only slightly reduced”. Further, the “n (single-channel Ca2+ blockage)” value in test [2] (+80 mV) was found to be 0.7; in test [2] (−80 mV), 0.8; in test [3] (+80 mV), 1; in test [3] (−80 mV) it was 1.1. Moreover, the “effect on single-channel current” value is “partial blockage” in test [3] (50 μM external Ca2+, −80 mV) and “no current was detected” in test [3] (1 mM external Ca2+, −80 mV).

Consider `Nc1nc2c(ncn2[C@@H]2O[C@@H]3COP(=O)(O)O[C@H]3[C@H]2O)c(=O)[nH]1` [cGMP], for which, in test [4], the “P max (+80 mV)” value is 0.993 ± 0.004 and the “P max (−80 mV)” value was 0.996 ± 0.001. In addition, the “L, equilibrium gating constant” value in test [4] (allosteric model fit, mean ± SD) is reported as 334 ± 82.
